Experimental findings from PubChem BioAssay AID493080 (Broad Institute, 2011) are described below.

Where “and” joins values, the source holds several entries; their conditions need not be identical. Equal entries are not always repeated. Calls of active or inactive are those of the source.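 Rule for the calls: active = growth inhibition with fitted AC50 no more than ten times the top valid dose; inconclusive = flat fit at 30 to 70% inhibition, or bad fit; inactive = the rest, including rises in signal.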

The nature of experiment [1]: Candida CaCi-2 inhibition with fluconazole present – dry powder retest, set 3, confirmation (AID 493080). Particulars: C. albicans CaCi-2 + fluconazole, Alamar Blue growth, 48 h. The essentials: (§1)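 System: fluconazole-resistant Candida albicans clinical isolate CaCi-2. Quantity: fungal inoculum at starting A600 of 0.00015. Buffer or medium: RPMI medium, MOPS-buffered. Probe or stimulus: fluconazole 8 µg/mL. Compound: pin-transferred compounds. Times: 48 h compound exposure, 37 °C, then Alamar Blue 2 h. Signal: Alamar Blue fluorescence, Ex 544 nm, Em 590 nm. Benchmarks: geldanamycin positive control.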
Background: Resazurin is reduced to fluorescent resorufin, in cell work by metabolically active cells.

Experiment [2] has as its system C. albicans CaCi-2 + fluconazole, Alamar Blue growth, 48 h. The description is as above. The method in brief: as §1

`O=C(Cn1nc(-c2ccccc2)c2cc(Cl)ccc21)N1CCOCC1`: in experiment [1] (at 12 µM (top of the series)), the activity change, negative = inhibition is -1.59% (inactive).

Regarding `N#Cc1ccc(C(=O)N2CCN(c3ccccn3)CC2)cc1`, the activity change, negative = inhibition in experiment [1] (at 12 µM (top of the series)) is -16.1% (inactive).

One may read the AC50 as the concentration giving half of the maximal activity seen. For the compound `O=C(c1ccc(Cl)cc1)N1CCN(c2ccc(C(F)(F)F)cn2)CC1`, the AC50 in experiment [2] is > 12 µM (inactive).

`O=C(Cn1c2ccc(F)cc2c2nc3n(c(=O)c21)CCS3)N1CCCC1`: the AC50 in experiment [2] is 0.532 µM.

Take `O=C(c1ccc(Cl)cc1)N1CCN(c2nc3ccccc3s2)CC1`: the AC50 in experiment [2] is 4.12 µM.

Take `O=C(c1ccc(Cl)cc1)N1CCN(c2cccc(C(F)(F)F)n2)CC1`: the activity change, negative = inhibition in experiment [1] (at 12 µM (top of the series)) is -1.86% (inactive).

With `O=C(O)c1nn(Cc2ccc(Cl)cc2)c2ccccc12`, the activity change, negative = inhibition in experiment [1] (at 12 µM (top of the series)) was -7.95% (inactive).

In the case of `CC(C)C(=O)N1CCN(c2ccccn2)CC1`, the activity change, negative = inhibition in experiment [1] (at 12 µM (top of the series)) was 6.09% (inactive).

For `COC(=O)Cn1nc(C)c2ccccc21`, the activity change, negative = inhibition in experiment [1] (at 12 µM (top of the series)) is -1.03% (inactive).

Take `CCN(CC)C(=O)Cn1c2ccccc2c2nc3n(c(=O)c21)CCS3`: the AC50 in experiment [2] is 1.67 µM and 1.82 µM.

In the case of `CC1CCN(C(=O)Cn2c3ccccc3c3nc4n(c(=O)c32)CCS4)CC1`, the AC50 in experiment [2] was 2.2 µM.

For the compound `CCOC(=O)c1nn(Cc2ccc(Cl)cc2)c2ccccc12`, the activity change, negative = inhibition in experiment [1] (at 12 µM (top of the series)) was 4.97% (inactive).

Turning to `CCOC(=O)c1c2ccccc2nn1Cc1ccc(Cl)cc1`, the activity change, negative = inhibition in experiment [1] (at 12 µM (top of the series)) is 17.8% (inactive).

For `O=C(C1CCCCC1)N1CCN(c2ccccn2)CC1`, the activity change, negative = inhibition in experiment [1] (at 12 µM (top of the series)) is -20.7% (inactive).

Regarding `N#Cc1cccnc1N1CCN(C(=O)c2ccc(Cl)cc2)CC1`, the activity change, negative = inhibition in experiment [1] (at 12 µM (top of the series)) is -11.5% (inactive).

As to `O=c1c2[nH]c3ccccc3c2nc2n1CCS2`, the AC50 in experiment [2] was 8.16 µM.

Turning to `O=C(Cn1c2ccccc2c2nc3n(c(=O)c21)CCCS3)c1ccc(F)cc1`, the activity change, negative = inhibition in experiment [1] (at 12 µM (top of the series)) is 3.71% (inactive).

`COc1ccnc(N2CCN(C(=O)c3ccc(Cl)cc3)CC2)c1`: the AC50 in experiment [2] is > 12 µM (inactive).

For the compound `COCCC(=O)N1CCN(c2ccccn2)CC1`, in experiment [1] (at 12 µM (top of the series)), the activity change, negative = inhibition was -0.956% (inactive).

Consider `CCCCC(=O)N1CCN(c2ccccn2)CC1`, for which the activity change, negative = inhibition in experiment [1] (at 12 µM (top of the series)) is -2.66% (inactive).

As to `COc1ccc2c(c1)c1nc3n(c(=O)c1n2CC(=O)N1CCC(C)CC1)CCS3`, the activity change, negative = inhibition in experiment [1] (at 1.2 µM (top of the series)) is 15.5% (inactive).

Consider `O=C(Cn1c2ccc(F)cc2c2nc3n(c(=O)c21)CCS3)N1CCCCC1`, for which the AC50 in experiment [2] is 0.384 µM.

On to `O=C(Cn1c2ccccc2c2nc3n(c(=O)c21)CCS3)NCCc1ccc(Cl)cc1`, for which the activity change, negative = inhibition in experiment [1] (at 12 µM (top of the series)) is -0.805% (inactive).

Consider `O=C(c1cccc(Cl)c1)N1CCN(c2ccccn2)CC1`, for which the activity change, negative = inhibition in experiment [1] (at 12 µM (top of the series)) is 8.07% (inactive).

As for `CCCNC(=O)Cn1nc(-c2ccccc2)c2ccccc21`, in experiment [1] (at 12 µM (top of the series)), the activity change, negative = inhibition was 26.9% (inactive).

Take `O=C(Cn1nc(-c2ccccc2)c2ccccc21)NCc1ccc(Cl)cc1`: the activity change, negative = inhibition in experiment [1] (at 12 µM (top of the series)) is -6.29% (inactive).

On to `O=c1c2[nH]c3ccc(F)cc3c2nc2n1CCS2`, for which the AC50 in experiment [2] was 2.96 µM.

For the compound `O=C(Cn1c2ccc(F)cc2c2nc3n(c(=O)c21)CCS3)N1CCCCCC1`, the AC50 in experiment [2] is 1.36 µM.

With `COC(=O)Cn1nc(-c2ccc(C)cc2)c2ccccc21`, the AC50 in experiment [2] is 8.98 µM.

Turning to `O=C(Cn1c2ccccc2c2nc3n(c(=O)c21)CCS3)N1CCCCC1`, in experiment [2], the AC50 is 2.08 µM.

With `O=C(c1ccc(F)cc1)N1CCN(c2ccccn2)CC1`, the AC50 in experiment [2] was > 12 µM (inactive).

Take `O=C(c1ccccc1Cl)N1CCN(c2ccccn2)CC1`: the activity change, negative = inhibition in experiment [1] (at 12 µM (top of the series)) was 8.16% (inactive).

`N#Cc1cccc(N2CCN(C(=O)c3ccc(Cl)cc3)CC2)n1`: the activity change, negative = inhibition in experiment [1] (at 12 µM (top of the series)) was 0.43% (inactive).

As for `CC1CCN(C(=O)Cn2c3ccc(F)cc3c3nc4n(c(=O)c32)CCCS4)CC1`, the AC50 in experiment [2] was 2.09 µM.

`CCCNC(=O)Cn1nc(-c2ccccc2)c2cc(Cl)ccc21`: the activity change, negative = inhibition in experiment [1] (at 12 µM (top of the series)) was 27.1% (inactive).

As for `COC(=O)Cn1nc(-c2ccccc2)c2ccccc21`, the AC50 in experiment [2] is 2.11 µM.

For `COc1ccc2c(c1)c1nc3n(c(=O)c1n2CC(=O)N1CCC(Cc2ccccc2)CC1)CCS3`, the activity change, negative = inhibition in experiment [1] (at 12 µM (top of the series)) is -1.27% (inactive).

`c1ccc(-c2n[nH]c3ccccc23)cc1`: the activity change, negative = inhibition in experiment [1] (at 12 µM (top of the series)) is 24.5% (inactive).

As for `CCN(CC)C(=O)Cn1c2ccc(F)cc2c2nc3n(c(=O)c21)CCS3`, the AC50 in experiment [2] was 0.685 µM.

Regarding `Cc1cccc(N2CCN(C(=O)c3ccc(Cl)cc3)CC2)n1`, the activity change, negative = inhibition in experiment [1] (at 12 µM (top of the series)) was -17.4% (inactive).

With `O=C(Cn1nc(-c2ccccc2)c2ccccc21)N1CCc2ccccc2C1`, the activity change, negative = inhibition in experiment [1] (at 12 µM (top of the series)) is 3.01% (inactive).

In the case of `CNC(=O)Cn1nc(-c2ccccc2)c2ccccc21`, the activity change, negative = inhibition in experiment [1] (at 12 µM (top of the series)) is 10.1% (inactive).

As to `O=C(c1ccc(Cl)cc1)N1CCN(c2nc3ccccc3o2)CC1`, the AC50 in experiment [2] was 12.1 µM.

`CC1CCN(C(=O)Cn2c3ccccc3c3nc4n(c(=O)c32)CCCS4)CC1`: the AC50 in experiment [2] was 11 µM.

In the case of `COC(=O)Cn1nc(-c2ccccc2)c2cc(Cl)ccc21`, the AC50 in experiment [2] was 8.1 µM.

Take `O=C(Cn1c2ccccc2c2nc3n(c(=O)c21)CCS3)N1CCCC1`: the AC50 in experiment [2] is 0.837 µM and 2.69 µM.

Turning to `COC(=O)Cn1c(-c2ccccc2)nc2ccccc21`, the activity change, negative = inhibition in experiment [1] (at 12 µM (top of the series)) was -5.95% (inactive).

As for `O=C(Cn1c2ccccc2c2nc3n(c(=O)c21)CCS3)N1CCOCC1`, in experiment [2], the AC50 is 2.66 µM.

For the compound `O=C(Cn1nc(C(=O)N2CCCCC2)c2ccccc21)N1CCOCC1`, the activity change, negative = inhibition in experiment [1] (at 12 µM (top of the series)) was -6.13% (inactive).

Regarding `O=C(O)Cn1nc(-c2ccccc2)c2ccccc21`, the activity change, negative = inhibition in experiment [1] (at 12 µM (top of the series)) was -8.71% (inactive).
